We go through 30 compounds from ChEMBL document CHEMBL1149590, “Synthesis and evaluation of homo-bivalent GnRHR ligands” (Bioorg Med Chem, 2007).

Some results are limits rather than exact numbers.

Test [1] addresses T1, Gonadotropin-releasing hormone receptor (Homo sapiens, UniProt P30968).
T1 sequence (P30968 whole entry): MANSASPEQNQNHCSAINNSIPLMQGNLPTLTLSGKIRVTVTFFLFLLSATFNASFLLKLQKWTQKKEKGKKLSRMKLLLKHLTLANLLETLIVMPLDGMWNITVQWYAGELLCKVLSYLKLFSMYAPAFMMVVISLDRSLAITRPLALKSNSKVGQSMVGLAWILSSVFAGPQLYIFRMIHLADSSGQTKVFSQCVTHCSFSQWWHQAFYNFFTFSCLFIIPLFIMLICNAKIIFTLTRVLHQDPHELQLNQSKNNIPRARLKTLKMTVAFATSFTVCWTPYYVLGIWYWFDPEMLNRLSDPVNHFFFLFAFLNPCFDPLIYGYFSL
Briefly: Antagonist activity at human GnRHR expressed in CHO cells after 30 mins by luciferase reporter gene assay. It counts as functional, cell-based. A general note: A reporter such as luciferase makes a cellular process visible.

In test [2] the target is T2, Gonadotropin-releasing hormone receptor (Homo sapiens) (UniProt P30968).
T2 sequence (whole entry): T1 sequence (P30968 whole entry)
In words: Displacement of [125I]triptorelin from human GnRHR expressed in CHO cells at 1 uM. It counts as cell-based. In outline: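 Single-point displacement at 1 μM test compound. CHO membranes bearing wild-type human GnRHR (20 µg protein) incubated 45 min at 22 °C with [125I]triptorelin (30,000 cpm) in Tris-HCl pH 7.4 containing MgCl2 and BSA. Nonspecific binding taken with 1 µM ganirelix, total binding with buffer. Bound radioligand recovered by filtration and gamma-counted; percent displacement reported.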

In test [3] the target is T1, Gonadotropin-releasing hormone receptor. Briefly: Displacement of [125I]triptorelin from human GnRHR expressed in CHO cells. The class given is cell-based. In outline:
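Membranes from CHO cells expressing wild-type human GnRHR (20 µg protein) incubated with [125I]triptorelin (30,000 cpm) and five competitor concentrations in 50 mM Tris-HCl pH 7.4, 2 mM MgCl2, 0.1% BSA, 45 min at 22 °C. Nonspecific binding defined with 1 µM ganirelix. Filtration, gamma counting. Ki from IC50 via Cheng-Prusoff (Kd 1.1 nM); at least three experiments in duplicate.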
In general terms: In a radioligand displacement assay an active substance lowers the binding of a labelled ligand.

The term IC50 denotes the concentration needed to halve the response being measured. Higher therefore signals weaker potency. The Ki is a dissociation constant, usually derived from enzyme kinetics or from competition with a known ligand. Read a high Ki as weaker binding.

Turning to `CCNC(=O)Nc1ccc(-c2nc3n(Cc4c(F)cccc4F)cc(C(=O)NCc4cn(CCOCCOCCOCCOCCN=[N+]=[N-])nn4)c(=O)n3c2CN(C)Cc2ccccc2)cc1`, the IC50 in test [1] was over 10000 nM. The compound further registered an Activity in test [2] of 70%.

Consider `CCOC(=O)c1cn(Cc2c(F)cccc2F)c2nc(-c3ccc(NC(=O)NCc4cn(CCn5cc(CNC(=O)Nc6ccc(-c7nc8n(Cc9c(F)cccc9F)cc(C(=O)OCC)c(=O)n8c7CN(C)Cc7ccccc7)cc6)nn5)nn4)cc3)c(CN(C)Cc3ccccc3)n2c1=O`, for which, in test [1], the half-inhibitory concentration (IC50) is 1910 nM. The compound also yielded an Activity in test [2] of 68%.

In test [1], `CCNC(=O)Nc1ccc(-c2nc3n(Cc4c(F)cccc4F)cc(C(=O)NCc4cn(CCOCCOCCOCCOCCn5cc(CNC(=O)c6cn(Cc7c(F)cccc7F)c7nc(-c8ccc(NC(=O)NCC)cc8)c(CN(C)Cc8ccccc8)n7c6=O)nn5)nn4)c(=O)n3c2CN(C)Cc2ccccc2)cc1` had a half-maximal inhibitory concentration (IC50) of over 10000 nM. Moreover, the Activity in test [2] was found to be 85%.

For `CCNC(=O)Nc1ccc(-c2nc3n(Cc4c(F)cccc4F)cc(C(=O)NCc4cn(CCN=[N+]=[N-])nn4)c(=O)n3c2CN(C)Cc2ccccc2)cc1`, the IC50 in test [1] is over 10000 nM. Also, the Activity in test [2] came to 78%.

Regarding `CCNC(=O)Nc1ccc(-c2nc3n(Cc4c(F)cccc4F)cc(C(=O)OCC)c(=O)n3c2CN(CC(=O)NCc2cn(CCn3cc(CNC(=O)CN(Cc4ccccc4)Cc4c(-c5ccc(NC(=O)NCC)cc5)nc5n(Cc6c(F)cccc6F)cc(C(=O)OCC)c(=O)n45)nn3)nn2)Cc2ccccc2)cc1`, in test [1], the midpoint of inhibition, the IC50, lay at 1910 nM. The same compound had an Activity in test [2] of 65%.

For `CCOC(=O)c1cn(Cc2c(F)cccc2F)c2nc(-c3ccc(NC(=O)NCc4cn(CCOCCOCCOCCn5cc(CNC(=O)Nc6ccc(-c7nc8n(Cc9c(F)cccc9F)cc(C(=O)OCC)c(=O)n8c7CN(C)Cc7ccccc7)cc6)nn5)nn4)cc3)c(CN(C)Cc3ccccc3)n2c1=O`, in test [1], half-maximal inhibition (IC50) was put at 355 nM. The Activity in test [2] was found to be 90%. This compound also showed an inhibition constant (Ki) in test [3] of 29.5 nM.

As for `CCNC(=O)Nc1ccc(-c2nc3n(Cc4c(F)cccc4F)cc(C(=O)OCC)c(=O)n3c2CN(CC(=O)NCc2cn(CCOCCOCCOCCOCCN=[N+]=[N-])nn2)Cc2ccccc2)cc1`, the midpoint of inhibition in test [1], the IC50, lay at 832 nM. The Activity in test [2] is 78%.

In turn, `CCNC(=O)Nc1ccc(-c2nc3n(Cc4c(F)cccc4F)cc(C(=O)OCC)c(=O)n3c2CN(CC(=O)NCc2cn(CCOCCOCCOCCn3cc(CNC(=O)CN(Cc4ccccc4)Cc4c(-c5ccc(NC(=O)NCC)cc5)nc5n(Cc6c(F)cccc6F)cc(C(=O)OCC)c(=O)n45)nn3)nn2)Cc2ccccc2)cc1` showed a half-maximal inhibitory concentration (IC50) in test [1] of 1320 nM. The same compound had an Activity in test [2] of 71%. The compound further showed a Ki in test [3] of 69.2 nM.

With `CCNC(=O)Nc1ccc(-c2nc3n(Cc4c(F)cccc4F)cc(C(=O)NCc4cn(CCOCCN=[N+]=[N-])nn4)c(=O)n3c2CN(C)Cc2ccccc2)cc1`, the IC50 in test [1] is over 10000 nM. Moreover, the Activity in test [2] came to 68%.

In turn, `CCOC(=O)c1cn(Cc2c(F)cccc2F)c2nc(-c3ccc(NC(=O)NCc4cn(CCOCCOCCN=[N+]=[N-])nn4)cc3)c(CN(C)Cc3ccccc3)n2c1=O` had an IC50 in test [1] of 2400 nM. The compound further gave an Activity in test [2] of 84%.

In turn, `CCOC(=O)c1cn(Cc2c(F)cccc2F)c2nc(-c3ccc(NC(=O)NCc4cn(CCOCCOCCOCCN=[N+]=[N-])nn4)cc3)c(CN(C)Cc3ccccc3)n2c1=O` showed an IC50 in test [1] of 3020 nM. Further, the Activity in test [2] turned out to be 84%.

Compound `CCNC(=O)Nc1ccc(-c2nc3n(Cc4c(F)cccc4F)cc(C(=O)OCC)c(=O)n3c2CN(CC(=O)NCc2cn(CCOCCn3cc(CNC(=O)CN(Cc4ccccc4)Cc4c(-c5ccc(NC(=O)NCC)cc5)nc5n(Cc6c(F)cccc6F)cc(C(=O)OCC)c(=O)n45)nn3)nn2)Cc2ccccc2)cc1` gave an IC50 in test [1] of 1550 nM. Moreover, the Activity in test [2] is 71%.

In the case of `CCNC(=O)Nc1ccc(-c2nc3n(Cc4c(F)cccc4F)cc(C(=O)OCC)c(=O)n3c2CN(CC(=O)NCc2cn(CCOCCOCCN=[N+]=[N-])nn2)Cc2ccccc2)cc1`, the 50% inhibitory concentration (IC50) in test [1] was 468 nM. The same compound yielded an Activity in test [2] of 83%.

Regarding `CCNC(=O)Nc1ccc(-c2nc3n(Cc4c(F)cccc4F)cc(C(=O)NCc4cn(CCOCCOCCN=[N+]=[N-])nn4)c(=O)n3c2CN(C)Cc2ccccc2)cc1`, in test [1], the IC50 is over 10000 nM. The compound further came in with an Activity in test [2] of 81%.

In test [1], `CCOC(=O)c1cn(Cc2c(F)cccc2F)c2nc(-c3ccc(NC(=O)NCc4cn(CCOCCOCCOCCOCCN=[N+]=[N-])nn4)cc3)c(CN(C)Cc3ccccc3)n2c1=O` gave an IC50 of 676 nM. The compound also registered an Activity in test [2] of 90%.

As to `CCOC(=O)c1cn(Cc2c(F)cccc2F)c2nc(-c3ccc(NC(=O)NCc4cn(CCOCCn5cc(CNC(=O)Nc6ccc(-c7nc8n(Cc9c(F)cccc9F)cc(C(=O)OCC)c(=O)n8c7CN(C)Cc7ccccc7)cc6)nn5)nn4)cc3)c(CN(C)Cc3ccccc3)n2c1=O`, the IC50 in test [1] was 3160 nM. In addition, in test [2], the Activity was 88%.

As to `CCOC(=O)c1cn(Cc2c(F)cccc2F)c2nc(-c3ccc(NC(=O)NCc4cn(CCOCCOCCOCCOCCn5cc(CNC(=O)Nc6ccc(-c7nc8n(Cc9c(F)cccc9F)cc(C(=O)OCC)c(=O)n8c7CN(C)Cc7ccccc7)cc6)nn5)nn4)cc3)c(CN(C)Cc3ccccc3)n2c1=O`, the IC50 in test [1] is 1350 nM. Besides, the Activity in test [2] was found to be 89%.

In turn, `CCNC(=O)Nc1ccc(-c2nc3n(Cc4c(F)cccc4F)cc(C(=O)NCc4cn(CCOCCOCCOCCn5cc(CNC(=O)c6cn(Cc7c(F)cccc7F)c7nc(-c8ccc(NC(=O)NCC)cc8)c(CN(C)Cc8ccccc8)n7c6=O)nn5)nn4)c(=O)n3c2CN(C)Cc2ccccc2)cc1` gave an IC50 in test [1] of over 10000 nM. The Activity in test [2] worked out at 86%.

For the compound `CCNC(=O)Nc1ccc(-c2nc3n(Cc4c(F)cccc4F)cc(C(=O)OCC)c(=O)n3c2CN(CC(=O)NCc2cn(CCOCCOCCn3cc(CNC(=O)CN(Cc4ccccc4)Cc4c(-c5ccc(NC(=O)NCC)cc5)nc5n(Cc6c(F)cccc6F)cc(C(=O)OCC)c(=O)n45)nn3)nn2)Cc2ccccc2)cc1`, in test [1], the IC50 was 832 nM. The Activity in test [2] came to 84%. In test [3], the affinity, expressed as Ki, was 58.9 nM.

The compound `CCOC(=O)c1cn(Cc2c(F)cccc2F)c2nc(-c3ccc(NC(=O)NCc4cn(CCN=[N+]=[N-])nn4)cc3)c(CN(C)Cc3ccccc3)n2c1=O` had an IC50 in test [1] of 2570 nM. Moreover, the Activity in test [2] is 76%.

In turn, `CCOC(=O)c1cn(Cc2c(F)cccc2F)c2nc(-c3ccc(NC(=O)NCc4cn(CCOCCN=[N+]=[N-])nn4)cc3)c(CN(C)Cc3ccccc3)n2c1=O` gave an IC50 in test [1] of 3630 nM. In test [2], this compound came in with an Activity of 85%.

The compound `CCOC(=O)c1cn(Cc2c(F)cccc2F)c2nc(-c3ccc(NC(=O)NCc4cn(CCOCCOCCn5cc(CNC(=O)Nc6ccc(-c7nc8n(Cc9c(F)cccc9F)cc(C(=O)OCC)c(=O)n8c7CN(C)Cc7ccccc7)cc6)nn5)nn4)cc3)c(CN(C)Cc3ccccc3)n2c1=O` had a half-maximal inhibitory concentration (IC50) in test [1] of 955 nM. The compound also came in with an Activity in test [2] of 94%. Besides, the Ki in test [3] was 23.4 nM.

Take `C#CCNC(=O)Nc1ccc(-c2nc3n(Cc4c(F)cccc4F)cc(C(=O)OCC)c(=O)n3c2CN(C)Cc2ccccc2)cc1`: half-maximal inhibition in test [1] (IC50) was put at 676 nM. The compound also had an Activity in test [2] of 98%. Also, the Ki in test [3] is 1.35 nM.

With `CCNC(=O)Nc1ccc(-c2nc3n(Cc4c(F)cccc4F)cc(C(=O)OCC)c(=O)n3c2CN(CC(=O)NCc2cn(CCN=[N+]=[N-])nn2)Cc2ccccc2)cc1`, 724 nM corresponded to half-maximal inhibition in test [1] (IC50). Further, in test [2], the Activity was determined as 74%.

Compound `CCNC(=O)Nc1ccc(-c2nc3n(Cc4c(F)cccc4F)cc(C(=O)NCc4cn(CCOCCOCCOCCN=[N+]=[N-])nn4)c(=O)n3c2CN(C)Cc2ccccc2)cc1` showed a 50% inhibitory concentration (IC50) in test [1] of over 10000 nM. This compound displayed an Activity in test [2] of 69%.

Consider `CCNC(=O)Nc1ccc(-c2nc3n(Cc4c(F)cccc4F)cc(C(=O)NCc4cn(CCOCCn5cc(CNC(=O)c6cn(Cc7c(F)cccc7F)c7nc(-c8ccc(NC(=O)NCC)cc8)c(CN(C)Cc8ccccc8)n7c6=O)nn5)nn4)c(=O)n3c2CN(C)Cc2ccccc2)cc1`, for which the IC50 in test [1] is over 10000 nM. In addition, the Activity in test [2] was determined as 64%.

Consider `CCNC(=O)Nc1ccc(-c2nc3n(Cc4c(F)cccc4F)cc(C(=O)NCc4cn(CCn5cc(CNC(=O)c6cn(Cc7c(F)cccc7F)c7nc(-c8ccc(NC(=O)NCC)cc8)c(CN(C)Cc8ccccc8)n7c6=O)nn5)nn4)c(=O)n3c2CN(C)Cc2ccccc2)cc1`, for which the IC50 in test [1] was over 10000 nM. This compound showed an Activity in test [2] of 26%.

In the case of `CCNC(=O)Nc1ccc(-c2nc3n(Cc4c(F)cccc4F)cc(C(=O)OCC)c(=O)n3c2CN(CC(=O)NCc2cn(CCOCCOCCOCCN=[N+]=[N-])nn2)Cc2ccccc2)cc1`, in test [1], 724 nM corresponded to half-maximal inhibition (IC50). Moreover, in test [2], the Activity came out at 76%.

As to `C#CCNC(=O)c1cn(Cc2c(F)cccc2F)c2nc(-c3ccc(NC(=O)NCC)cc3)c(CN(C)Cc3ccccc3)n2c1=O`, the IC50 in test [1] was 7080 nM. In addition, in test [2], the Activity was determined as 85%. The compound also showed an inhibitory constant (Ki) in test [3] of 162 nM.

The compound `CCNC(=O)Nc1ccc(-c2nc3n(Cc4c(F)cccc4F)cc(C(=O)OCC)c(=O)n3c2CN(CC(=O)NCc2cn(CCOCCN=[N+]=[N-])nn2)Cc2ccccc2)cc1` had a concentration for half-maximal inhibition (IC50) in test [1] of 525 nM. The same compound returned an Activity in test [2] of 66%.
